Source: ChEMBL document CHEMBL4130628, “Identification and Pharmacological Profile of an Indane Based Series of Ghrelin Receptor Full Agonists” (J Med Chem, 2018)
The source made the active and inactive calls. The rule behind the calls is not given here.

Legend:
[1] = molecular target: T1, Growth hormone secretagogue receptor type 1 (Homo sapiens, UniProt Q92847); assay: Agonist activity at human GHS receptor assessed as intracellular myo-IP1 secretion after 90 mins by HTRF analysis; type: functional, cell-based
T1 sequence (Q92847 whole entry): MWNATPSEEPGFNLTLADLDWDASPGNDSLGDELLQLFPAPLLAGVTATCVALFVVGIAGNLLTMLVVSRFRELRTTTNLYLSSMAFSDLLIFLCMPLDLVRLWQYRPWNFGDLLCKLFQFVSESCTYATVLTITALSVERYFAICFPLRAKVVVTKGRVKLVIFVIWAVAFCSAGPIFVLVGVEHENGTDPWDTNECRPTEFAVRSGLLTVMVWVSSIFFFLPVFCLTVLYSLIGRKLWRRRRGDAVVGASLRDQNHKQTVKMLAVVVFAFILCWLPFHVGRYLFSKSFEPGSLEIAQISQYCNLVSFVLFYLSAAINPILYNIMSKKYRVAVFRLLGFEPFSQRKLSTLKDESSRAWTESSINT

[2] = 1-octanol/aqueous buffer distribution coefficient, log D of compound at pH 7.4; type: physicochemical
[3] = molecular target: T1, Growth hormone secretagogue receptor type 1; assay: Displacement of human [125I]-ghrelin from GHS-R1a (unknown origin) expressed in HEK293 cell membranes after 1 hr by radioligand binding assay
[4] = molecular target: Voltage-gated inwardly rectifying potassium channel KCNH2 (Homo sapiens, UniProt Q12809); assay: Inhibition of human ERG expressed in CHO cells; type: cell-based
Voltage-gated inwardly rectifying potassium channel KCNH2, sequence (Q12809 whole entry): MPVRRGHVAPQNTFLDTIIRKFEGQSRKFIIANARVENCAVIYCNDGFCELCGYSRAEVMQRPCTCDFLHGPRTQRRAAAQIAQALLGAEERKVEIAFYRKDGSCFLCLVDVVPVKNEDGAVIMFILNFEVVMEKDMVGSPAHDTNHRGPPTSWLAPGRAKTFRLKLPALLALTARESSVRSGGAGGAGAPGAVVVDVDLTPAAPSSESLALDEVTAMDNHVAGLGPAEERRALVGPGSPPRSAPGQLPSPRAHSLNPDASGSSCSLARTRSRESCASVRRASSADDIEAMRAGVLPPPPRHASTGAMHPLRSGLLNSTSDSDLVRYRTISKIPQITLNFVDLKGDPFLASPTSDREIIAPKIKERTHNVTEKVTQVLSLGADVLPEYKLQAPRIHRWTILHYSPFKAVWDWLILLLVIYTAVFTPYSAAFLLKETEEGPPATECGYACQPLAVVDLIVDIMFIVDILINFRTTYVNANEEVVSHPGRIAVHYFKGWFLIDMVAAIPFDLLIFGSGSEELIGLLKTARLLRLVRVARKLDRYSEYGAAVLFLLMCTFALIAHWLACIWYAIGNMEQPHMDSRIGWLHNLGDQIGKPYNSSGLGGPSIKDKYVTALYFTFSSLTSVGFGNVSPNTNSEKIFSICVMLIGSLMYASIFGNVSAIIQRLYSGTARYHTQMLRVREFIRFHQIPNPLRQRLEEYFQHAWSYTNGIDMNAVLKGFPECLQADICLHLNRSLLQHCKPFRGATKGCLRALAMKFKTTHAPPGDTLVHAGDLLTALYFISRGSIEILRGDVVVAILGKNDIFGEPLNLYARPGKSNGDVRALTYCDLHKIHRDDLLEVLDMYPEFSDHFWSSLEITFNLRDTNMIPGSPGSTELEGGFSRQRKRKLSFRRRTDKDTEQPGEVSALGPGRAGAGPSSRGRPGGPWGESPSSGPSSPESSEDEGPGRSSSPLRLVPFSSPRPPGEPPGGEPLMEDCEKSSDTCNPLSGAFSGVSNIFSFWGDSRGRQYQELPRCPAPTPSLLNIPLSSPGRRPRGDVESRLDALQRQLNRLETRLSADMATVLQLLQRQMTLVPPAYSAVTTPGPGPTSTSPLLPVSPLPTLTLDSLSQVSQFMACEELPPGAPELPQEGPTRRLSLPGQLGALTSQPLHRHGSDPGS
Summary of the method: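 hERG currents recorded from CHO cells expressing hERG.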

[5] = Clearance in Beagle dog at 1 mg/kg, iv or 2 mg/kg, po after 24 hrs by LC-MS/MS analysis; type: ADME, organism-based, Canis lupus familiaris; conditions: in vivo
Summary of the method: (§1)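 Male/female beagles (2–5 y, 12–15 kg) were fasted overnight. IV: about 1 mg/Kg as a 15-min infusion to two animals, in 5% DMSO/95% SBE-β-CD (30% w/v) adjusted to pH 7.5. PO: about 2 mg/Kg by gavage, in the same vehicle or 0.5% HPMC/0.1% Tween 80 suspension. Jugular blood was drawn 0.03–24 h (IV) or 0.17–24 h (PO). K2-EDTA plasma analysed by LC-MS/MS.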

[6] = Volume of distribution in Beagle dog at 1 mg/kg, iv or 2 mg/kg, po after 24 hrs by LC-MS/MS analysis; type: ADME, organism-based, Canis lupus familiaris; conditions: in vivo; summary of the method: as §1
[7] = Half life in Beagle dog at 2 mg/kg, po after 24 hrs by LC-MS/MS analysis; type: ADME, organism-based, Canis lupus familiaris; conditions: in vivo; summary of the method: as §1
[8] = Oral bioavailability in Beagle dog at 2 mg/kg after 24 hrs by LC-MS/MS analysis; type: ADME, organism-based, Canis lupus familiaris; conditions: in vivo; summary of the method: as §1
[9] = Apparent permeability across apical to basolateral side in human Caco2 cells at pH 7.4; type: ADME, cell-based; conditions: Caco-2, pH 7.4
[10] = Apparent permeability across basolateral to apical side in human Caco2 cells at pH 7.4; type: ADME, cell-based; conditions: Caco-2, pH 7.4
[11] = Efflux ratio of apparent permeability across basolateral to apical over apical to basolateral side in human Caco2 cells; type: ADME, cell-based; conditions: Caco-2
Summary of the method: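 Caco-2 monolayers; Papp measured in both directions at pH 7.4 (units 1E-6 cm/s). Efflux ratio taken as Papp basolateral-to-apical divided by Papp apical-to-basolateral.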

[12] = Apparent intrinsic permeability across apical to basolateral side in human Caco2 cells at pH 6.5; type: ADME, cell-based; conditions: Caco-2, pH 6.5
[13] = Ratio of unbound drug level in brain to plasma in Beagle dog at 1 mg/kg, iv or 2 mg/kg, po after 24 hrs by LC-MS/MS analysis; type: ADME, organism-based, Canis lupus familiaris; conditions: read-out: K(p,uu,brain)
Canis familiaris = assay: Increase in plasma IGF1 level in Beagle dog at 4 mg/kg, po measured after 4 to 7 hrs post dose by ELIS; type: functional, organism-based; conditions: Canis lupus familiaris
Summary of the method: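 Dog blood taken before dosing and at 15, 30, 45 min and 1, 2, 4, 7, 12, 24 h post dose into K2EDTA tubes. Centrifuged at 4°C; plasma frozen below -80°C until IGF-1 analysis.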

hERG (KCNH2) = hERG (KCNH2) (Homo sapiens, UniProt Q12809); assay: Inhibition of human ERG expressed in CHO cells at 11 uM relative to control; type: cell-based; conditions: CHO cells that express hERG
hERG (KCNH2), sequence (Q12809 whole entry): as above

[14] = Intrinsic clearance in human liver microsomes; type: ADME, microsome; conditions: read-out: CLH
[15] = 1-octanol/aqueous buffer, read-out: logD

| Compound | EC50 ([1]; read-out: EC50) [nM] | logD [2, 15] | IC50 ([3]; read-out: IC50) [nM] | also measured |
| --- | --- | --- | --- | --- |
| Cc1ccc2[nH]c(C(=O)N[C@H]3Cc4ccccc4[C@@H]3NC(=O)[C@H]3COCCN(C)C3)cc2c1 | 21 | 3.7 | – | – |
| CN1CCCO[C@H](C(=O)N[C@H]2c3ccccc3C[C@@H]2NC(=O)c2ccc3c(ccn3C)c2)C1 | 10 | 2.3 | 71 | – |
| CN1CCC[C@@H](C(=O)N[C@H]2c3ccccc3C[C@@H]2NC(=O)c2ccc3c(ccn3C)c2)C1 | 170 | 1.9 | 528 | – |
| Cc1ccc2[nH]c(C(=O)N[C@H]3Cc4ccccc4[C@H]3NC(=O)CCN(C)C)cc2c1 | 100 | – | 69 | IC50 [4]: 25100 nM |
| CC(=O)N1CCO[C@H](C(=O)N[C@H]2c3ccccc3C[C@@H]2NC(=O)c2ccc3c(ccn3C)c2)C1 | > 7700 | 2.2 | – | EC50 ([1]; read-out: pEC50 (converted)): > 10000 nM |
| CN1CCCCC(C(=O)N[C@H]2c3ccccc3C[C@@H]2NC(=O)c2ccc3c(ccn3C)c2)C1 (stereo in doubt; 27) | 36 | 2.1 | 107 | – |
| Cn1ccc2c(F)c(C(=O)N[C@H]3Cc4ccccc4[C@@H]3NC(=O)c3cnccc3N)ccc21 | 3 | 2.9 | 13 | EC50 ([1]; read-out: pEC50 (converted)): 10 nM |
| CN1CC[C@H](C(=O)N[C@H]2c3ccccc3C[C@@H]2NC(=O)c2ccc3c(ccn3C)c2)C1 | 250 | 1.4 | 343 | – |
| CN1CCC[C@H]1CC(=O)N[C@H]1c2ccccc2C[C@@H]1NC(=O)c1ccc2c(ccn2C)c1 | 19 | 1.7 | 29 | – |
| Cc1ccc2[nH]c(C(=O)N[C@H]3Cc4ccccc4[C@@H]3NC(=O)[C@@H]3CN(C)CCO3)cc2c1 | 1.4 | 3.7 | 14 | clearance [5]: 28 mL/min/kg; Vd [6]: 2.1 L/kg; half-life [7]: 1.2 h; bioavailability [8]: 39%; Papp A→B [9]: 15.3 ×10⁻⁶ cm/s; Papp B→A [10]: 7.5 ×10⁻⁶ cm/s; efflux ratio [11]: 0.5; Papp A→B [12]: 44.4 ×10⁻⁶ cm/s; Kp uu at 24 h [13]: 0.292; Activity (Canis familiaris): Active |
| Nc1ccncc1C(=O)N[C@H]1c2ccccc2C[C@@H]1NC(=O)c1cc2c(F)cc(F)cc2[nH]1 | 3 | 3.1 | 14 | – |
| Cn1ccc2cc(C(=O)N[C@H]3Cc4ccccc4[C@@H]3NC(=O)c3cnccc3N)c(F)cc21 | 135 | 3.1 | – | – |
| Cc1ccc2[nH]c(C(=O)N[C@H]3Cc4ccccc4[C@@H]3NC(=O)CCN(C)C)cc2c1 | 21 | – | 16 | IC50 [4]: 7940 nM |
| Cn1c(C(=O)N[C@H]2Cc3ccccc3[C@@H]2NC(=O)c2cnccc2N)cc2ccccc21 | 15 | 4.1 | 246 | – |
| Cc1ccc2[nH]c(C(=O)N[C@@H]3Cc4ccccc4[C@H]3NC(=O)CCN(C)C)cc2c1 | 226 | – | 930 | IC50 [4]: 2510 nM |
| CN1CCC[C@@H]1CC(=O)N[C@H]1c2ccccc2C[C@@H]1NC(=O)c1ccc2c(ccn2C)c1 | > 740 | 1.8 | 184 | EC50 ([1]; read-out: pEC50 (converted)): > 794 nM |
| O=C(N[C@H]1Cc2ccccc2[C@@H]1NC(=O)[C@H]1CCNC1)c1cc2cc(F)ccc2[nH]1 | 47 | – | 189 | IC50 [4]: > 10000 nM |
| Cc1ccc2[nH]c(C(=O)N[C@H]3Cc4ccccc4[C@@H]3NC(=O)[C@@H]3CNCCOC3)cc2c1 | 137 | 2.6 | – | – |

| Compound | EC50 ([1]; read-out: EC50) [nM] | logD [2, 15] | IC50 ([3]; read-out: IC50) [nM] | also measured |
| --- | --- | --- | --- | --- |
| CN1CCCO[C@@H](C(=O)N[C@H]2c3ccccc3C[C@@H]2NC(=O)c2ccc3c(ccn3C)c2)C1 | 262 | 2.3 | > 1000 | pIC50 ([3]; hek293): < 6 |
| CN1CC[C@@H](C(=O)N[C@H]2c3ccccc3C[C@@H]2NC(=O)c2ccc3c(ccn3C)c2)C1 | 129 | 1.4 | 288 | – |
| CN1CCC[C@H](C(=O)N[C@H]2c3ccccc3C[C@@H]2NC(=O)c2ccc3c(ccn3C)c2)C1 | 28 | 2.1 | 556 | – |
| CN(C)CCC(=O)N[C@H]1c2ccccc2C[C@@H]1NC(=O)c1cc2cc(F)c(F)cc2[nH]1 | 35 | – | 98 | IC50 [4]: 3980 nM |
| CN1CCCCC(C(=O)N[C@H]2c3ccccc3C[C@@H]2NC(=O)c2ccc3c(ccn3C)c2)C1 (stereo in doubt; 28) | 76 | – | 189 | logD ([2]; octanol/water): 1.6 |
| Cc1ccc2[nH]c(C(=O)N[C@H]3Cc4ccccc4[C@@H]3NC(=O)c3cnccc3N)cc2c1 | 14 | 3 | 35 | – |
| Cc1ccc2[nH]c(C(=O)N[C@H]3Cc4ccccc4[C@@H]3C(=O)N[C@H]3CCCN(C)C3)cc2c1 | 0.1 | 3 | – | inhibition at 11 µM (hERG (KCNH2)): 30%; microsomal CLint [14]: 132 µL/min/mg |
| CN1CCO[C@@H](C(=O)N[C@H]2c3ccccc3C[C@@H]2NC(=O)c2ccc3c(ccn3C)c2)C1 | 274 | 2.4 | > 2900 | IC50 ([3]; read-out: pIC50 (converted)): > 3160 nM |
| Nc1ccncc1C(=O)N[C@H]1c2ccccc2C[C@@H]1NC(=O)c1nc2cc(F)c(F)cc2[nH]1 | 23 | 2.4 | 89 | – |
| COCCNCCC(=O)N[C@H]1c2ccccc2C[C@@H]1NC(=O)c1cc2ccccc2n1C | 160 | – | 430 | IC50 [4]: 1580 nM |
| CN(C)CCNC(=O)[C@@H]1c2ccccc2C[C@H]1NC(=O)c1cc2ccccc2[nH]1 | 630 | 2.3 | 560 | IC50 [4]: 12600 nM; microsomal CLint [14]: 3 µL/min/mg |
| Nc1ccncc1C(=O)N[C@H]1c2ccccc2C[C@@H]1NC(=O)c1cc2ccccc2[nH]1 | 25 | 2.4 | 49 | – |
| Cc1ccc2[nH]c(C(=O)N[C@H]3Cc4ccccc4[C@@H]3C(=O)N(C)CCN(C)C)cc2c1 | 5 | 2.5 | 14 | inhibition at 11 µM (hERG (KCNH2)): 50%; microsomal CLint [14]: 26 µL/min/mg |
| Cn1ccc2cc(C(=O)N[C@H]3Cc4ccccc4[C@@H]3NC(=O)c3cnccc3N)cc(F)c21 | 7 | 4 | – | – |
| CN1N=C2CCN(C(=O)[C@@H](COCc3ccccc3)NC(=O)C(C)(C)N)C[C@@]2(Cc2ccccc2)C1=O [CAPROMORELIN] | 0.9 | – | 22 | – |
| N#Cc1ccc2[nH]c(C(=O)N[C@H]3Cc4ccccc4[C@@H]3NC(=O)c3cnccc3N)cc2c1 | 44 | 2.1 | 187 | – |
| Cc1ccc2[nH]c(C(=O)N[C@H]3Cc4ccccc4[C@H]3C(=O)NCCN(C)C)cc2c1 | – | 2.3 | – | inhibition at 11 µM (hERG (KCNH2)): 42% |
| Cc1ccc2[nH]c(C(=O)N[C@@H]3Cc4ccccc4[C@@H]3NC(=O)CCN(C)C)cc2c1 | 1500 | – | 1260 | IC50 [4]: 6310 nM |
